In article PMC7497807 (Blood cancer discovery, 2020):
No end group written: not given here.

Biological target: T1, MBP-ENL (Homo sapiens, UniProt Q03111)
T1 sequence (Q03111 1-559): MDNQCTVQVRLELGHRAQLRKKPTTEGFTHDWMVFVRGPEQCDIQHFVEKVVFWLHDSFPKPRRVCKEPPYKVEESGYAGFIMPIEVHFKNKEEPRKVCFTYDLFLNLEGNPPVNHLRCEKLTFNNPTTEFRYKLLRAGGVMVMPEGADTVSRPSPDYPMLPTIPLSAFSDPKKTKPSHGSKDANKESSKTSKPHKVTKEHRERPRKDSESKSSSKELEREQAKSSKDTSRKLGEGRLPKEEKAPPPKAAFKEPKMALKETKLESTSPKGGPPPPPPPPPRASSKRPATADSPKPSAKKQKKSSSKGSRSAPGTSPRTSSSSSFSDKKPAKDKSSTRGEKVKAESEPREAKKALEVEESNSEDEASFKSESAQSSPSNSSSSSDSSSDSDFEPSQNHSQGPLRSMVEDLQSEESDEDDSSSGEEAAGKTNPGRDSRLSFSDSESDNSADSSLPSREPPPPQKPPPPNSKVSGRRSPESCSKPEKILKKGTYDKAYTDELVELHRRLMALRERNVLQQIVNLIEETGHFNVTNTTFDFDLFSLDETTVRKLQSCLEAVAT
Assay: FA binding of fluorescein-labeled peptides to MBP-ENL
Conditions: fluorescence anisotropy, fluorescein-labeled peptide, MBP-ENL versus MBP-AF9
Procedure, shortened: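 Fluorescence anisotropy titrations of fluoresceinated peptides spanning the AF9-binding motif of each binding partner, run with MBP-ENL and, in parallel, MBP-AF9. A KD was obtained for each protein–peptide pair, and the fold change was taken as AF9 KD/ENL KD. Each measurement was run in three replicates, with error given as SEM.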

“FITC-CBX8: fluorescein-labeled CBX8 peptide (AQGGRPSLIARIPVARILGDPEEE; also: fluorescein-labeled, attachment not given here)” was tested, and the “affinity for ENL compared with affinity for AF9 (in words)” value was “substantial enhancement in binding”.
